We go through 36 compounds from the M2OR odorant receptor database.

Molecules are shown by their SMILES.

The first assay has as its target T1, OR14J1 (Homo sapiens) (UniProt Q9UGF5).
T1 sequence (whole entry): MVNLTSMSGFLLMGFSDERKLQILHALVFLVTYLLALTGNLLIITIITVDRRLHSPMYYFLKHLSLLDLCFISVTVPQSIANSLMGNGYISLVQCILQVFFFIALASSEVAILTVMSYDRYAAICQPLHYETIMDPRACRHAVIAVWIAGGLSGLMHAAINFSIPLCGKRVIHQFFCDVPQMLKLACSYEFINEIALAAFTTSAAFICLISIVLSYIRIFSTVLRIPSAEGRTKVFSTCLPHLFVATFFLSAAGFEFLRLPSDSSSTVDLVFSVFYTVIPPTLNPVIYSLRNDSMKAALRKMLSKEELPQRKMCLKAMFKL
Conditions: stereoisomer not certain. The method in brief: (§1)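 Values were gathered from published papers (main text and supplementary material), with extra details requested from the original authors when needed, and checked for typos and inconsistencies. Each receptor–molecule pair is called responsive (active) if the original authors judged the measured signal statistically different from baseline, and non-responsive (inactive) otherwise. Assay methods varied by source, often transient mammalian cell-line luciferase assays. Recorded details include cell line, G-protein, co-transfected protein and tags.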
As to `CC1CCCCCCCCCCCCC(=O)C1` (stereo not drawn), the “odorant receptor agonist call” value is “inactive”. On the same count and under the same terms, then `CC1=C(O)C(=O)OC1C` (stereo not drawn), with “inactive”. Consider `CCCCCC(S)C(C)CO` (stereo not drawn), for which the “odorant receptor agonist call” value was “inactive”. On the same count and under the same terms, then `CCCCCC(=O)C(C)C(C)=O` (stereo not drawn), with “inactive”; and `CCCC(S)CCOC(C)=O` (stereo not drawn), with “inactive”; and `CCCCCCC=CCCC=O`, with “inactive”. With `CCC(S)C(C)CO` (stereo not drawn), the “odorant receptor agonist call” value is “inactive”. Regarding `CC1=C(O)C(=O)C(C)O1` (stereo not drawn), the “odorant receptor agonist call” value was “inactive”. On the same count and under the same terms, then `CCC1OC(C)=C(O)C1=O` (stereo not drawn), with “inactive”; and `CC1=NC(C)C(C)S1` (stereo not drawn), with “inactive”; and `Cc1cnc(C)c(C)n1`, with “inactive”. Still for that read-out and setting: then `CC(=O)c1c(C)c([N+](=O)[O-])c(C(C)(C)C)c([N+](=O)[O-])c1C`, with “inactive”.

The target in a further assay is T2, OR14K1 (Homo sapiens) (UniProt Q8NGZ2).
T2 sequence (whole entry): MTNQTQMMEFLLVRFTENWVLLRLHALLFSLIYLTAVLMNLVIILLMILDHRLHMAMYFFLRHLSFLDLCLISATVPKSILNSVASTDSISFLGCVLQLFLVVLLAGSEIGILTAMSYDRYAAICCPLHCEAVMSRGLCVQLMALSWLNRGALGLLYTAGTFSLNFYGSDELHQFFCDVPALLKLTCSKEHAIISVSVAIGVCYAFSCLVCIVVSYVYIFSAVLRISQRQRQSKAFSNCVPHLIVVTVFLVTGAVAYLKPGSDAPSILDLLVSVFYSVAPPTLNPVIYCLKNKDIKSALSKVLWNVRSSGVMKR
To be noted: stereoisomer not certain. In short, it runs like this: as §1
Turning to `CCCCC(S)C(C)CO` (stereo not drawn), the “odorant receptor agonist call” value was “inactive”. On to `CC(CO)CS` (stereo not drawn), for which the “odorant receptor agonist call” value was “inactive”. `CCC1OC(=O)C(O)=C1C` (stereo not drawn): the “odorant receptor agonist call” value is “inactive”.

Regarding `CC1CCCCCCCCCCCCC(=O)C1` (stereo not drawn), the “odorant receptor agonist call” value was “inactive”. The same measure, in the same setting: with `CC1=C(O)C(=O)OC1C` (stereo not drawn) the entry was “inactive”; with `CCCCCC(S)C(C)CO` (stereo not drawn), “inactive”. In the case of `CCCCCC(=O)C(C)C(C)=O` (stereo not drawn), the “odorant receptor agonist call” value is “inactive”.

As for `CCCC(S)CCOC(C)=O` (stereo not drawn), the “odorant receptor agonist call” value is “inactive”. Take `CCCCCCC=CCCC=O`: the “odorant receptor agonist call” value was “inactive”. Consider `CCC(S)C(C)CO` (stereo not drawn), for which the “odorant receptor agonist call” value is “inactive”.

`CC1=C(O)C(=O)C(C)O1` (stereo not drawn): the “odorant receptor agonist call” value is “inactive”. Same read-out and setting: then `CCC1OC(C)=C(O)C1=O` (stereo not drawn), with “inactive”; and `CC1=NC(C)C(C)S1` (stereo not drawn), with “inactive”. The same measure, in the same setting: then `Cc1cnc(C)c(C)n1`, with “inactive”. As for `CC(=O)c1c(C)c([N+](=O)[O-])c(C(C)(C)C)c([N+](=O)[O-])c1C`, the “odorant receptor agonist call” value was “inactive”.

In another assay the target is T3, OR1A1 (Homo sapiens) (UniProt Q9P1Q5).
T3 sequence (whole entry): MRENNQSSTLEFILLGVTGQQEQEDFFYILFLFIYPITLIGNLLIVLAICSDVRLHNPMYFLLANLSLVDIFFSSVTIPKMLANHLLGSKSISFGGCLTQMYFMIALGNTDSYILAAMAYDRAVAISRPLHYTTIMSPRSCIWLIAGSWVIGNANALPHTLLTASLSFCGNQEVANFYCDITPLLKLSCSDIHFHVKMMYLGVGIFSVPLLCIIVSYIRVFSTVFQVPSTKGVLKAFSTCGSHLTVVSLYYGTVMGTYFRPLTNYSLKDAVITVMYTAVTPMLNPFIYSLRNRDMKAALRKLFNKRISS
Conditions: stereoisomer not certain. In short, it runs like this: as §1
On to `CCCCCCCC(=O)[O-].[H+]`, for which the “odorant receptor agonist call” value is “inactive”. For `CCCCCC=CC=O`, the “odorant receptor agonist call” value is “inactive”. As to `CCCCC(S)C(C)CO` (stereo not drawn), the “odorant receptor agonist call” value is “inactive”. For the compound `CCC(=O)C1=NCCC1`, the “odorant receptor agonist call” value was “inactive”. Take `CCCCC(=O)CC`: the “odorant receptor agonist call” value is “active”. With `CC(CO)CS` (stereo not drawn), the “odorant receptor agonist call” value was “inactive”. Same read-out and setting: with `CCC1OC(=O)C(O)=C1C` (stereo not drawn) the entry was “inactive”. Turning to `CC1CCCCCCCCCCCCC(=O)C1` (stereo not drawn), the “odorant receptor agonist call” value was “active”. Same read-out and setting: then `CCCCC=CC=CC=O`, with “inactive”; and `C=C(C)C1CC=C(C)CC1` (stereo not drawn), with “active”. The same measure, in the same setting: with `CC(=O)C1=NCCS1` the entry was “inactive”; with `CCC(C)C=O` (stereo not drawn), “inactive”; with `CCCCOC(=O)C(C)OC(=O)CCC` (stereo not drawn), “inactive”. Take `CC1=C(O)C(=O)OC1C` (stereo not drawn): the “odorant receptor agonist call” value is “inactive”. In the case of `CCCCCCCC=CC=CC=O`, the “odorant receptor agonist call” value was “inactive”.

Take `CCCCCC(S)C(C)CO` (stereo not drawn): the “odorant receptor agonist call” value is “inactive”.

On to `C1CCNC1`, for which the “odorant receptor agonist call” value is “inactive”. `CCCCCC(=O)C(C)C(C)=O` (stereo not drawn): the “odorant receptor agonist call” value was “active”. On the same count and under the same terms, with `CCOC(=O)C(C)C` the entry was “inactive”. On to `CCCCCCC(=O)[O-].[H+]`, for which the “odorant receptor agonist call” value was “inactive”. Same read-out and setting: with `CCCC(S)CCOC(C)=O` (stereo not drawn) the entry was “active”. The same measure, in the same setting: with `CCCCCCC=CCCC=O` the entry was “inactive”.

As to `C=CC(O)CCCCC` (stereo not drawn), the “odorant receptor agonist call” value is “active”. For the compound `CCC(S)C(C)CO` (stereo not drawn), the “odorant receptor agonist call” value was “inactive”. With `COC(C=C(C)CCC=C(C)C)OC`, the “odorant receptor agonist call” value was “inactive”. For the compound `CC1=C(O)C(=O)C(C)O1` (stereo not drawn), the “odorant receptor agonist call” value was “inactive”. For `C=C1CCC2CC1C2(C)C` (stereo not drawn), the “odorant receptor agonist call” value was “inactive”. Regarding `CCC1OC(C)=C(O)C1=O` (stereo not drawn), the “odorant receptor agonist call” value was “inactive”. On the same count and under the same terms, with `CC1=NC(C)C(C)S1` (stereo not drawn) the entry was “inactive”. Still for that read-out and setting: then `Cc1cnc(C)c(C)n1`, with “inactive”; and `CC(=O)OCCC(C)C`, with “inactive”. Same read-out and setting: with `CCC(C(=O)O)c1ccccc1` (stereo not drawn) the entry was “inactive”. With `CCCCS`, the “odorant receptor agonist call” value was “inactive”. On the same count and under the same terms, with `CC(CC=O)CCCC(C)(C)O` (stereo not drawn) the entry was “active”; with `C=CC(C)(O)CCC=C(C)CCC=C(C)C` (stereo not drawn), “active”; with `CC(=O)c1c(C)c([N+](=O)[O-])c(C(C)(C)C)c([N+](=O)[O-])c1C`, “inactive”.
